Screening data as filed in PubChem BioAssay.
MEKK3 PB1 HTS = modulators of MEKK3-MEK5 PB1 binding, primary screen, biochemical, wildtype MEKK3, multiplex bead flow cytometry, Alexa488-MEK5. Mitogen-activated protein kinase kinase kinase 3 (Homo sapiens), Q99759. bead-based flow cytometry, Alexa488-MEK5 binding to MEKK3; actives lie on both sides; 0 = blocked by unlabeled MEK5, 100 = vehicle. binding response (% of control), % at 10 µM. hit rate 1.4% among 290,000;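 active = binding response more than 3 SD above or below the average of its plate-row segment, actives on both sides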;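 note: Alexa488 bead fluorescence after subtracting the streptavidin-only scavenger bead signal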
MEKK2 mut-MEK5 = MEK5 binding signal on mutant MEKK2 PB1, primary screen, biochemical, multiplex bead flow cytometry, Alexa488-MEK5; Alexa488-MEK5 binding to MEKK2 mutant; percent response, % at 10 µM; hit rate 0.35% among 290,000; AID 1530, 2009; in the data active = percent response above about 24%, passing the limit was not always enough
STK33 inh = inhibitors of purified STK33 kinase, primary screen, biochemical, ADP-Glo luminescence, homogeneous, cell-free | Serine/threonine-protein kinase 33 (Homo sapiens), Q9BYT3 | MBP phosphorylation | inhibition, % at 10 µM | hit rate 0.073% among 320,000 | AID 2661, 2010;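 active = inhibition at or above 25%, using the most active replicate where run in duplicate; inactive = inhibition below 25%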
GSK3B inh = human GSK3beta kinase inhibitors, primary screen, biochemical, cell-free homogeneous, HTS; GST-GSK3beta kinase, ADP-Glo luminescence, 60 min; hits give low values; activity score (negative = inhibition), % at 10 µM; hit rate 0.038% among 300,000;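 active = more than half of replicate wells score below -50%, meaning over 50% inhibition versus plate controls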;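 note: 0% = median DMSO wells and -100% = median GW8510 positive control wells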
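Test system: GST-tagged human GSK3beta kinase, cell-free; evaluation: activity score scaled between in-plate DMSO and GW8510 controls; measured by: ADP-Glo luminescence; incubation: 60 min reaction, RT; benchmarks: DMSO and 20 µM GW8510; reagent: peptide substrate plus 25 µM ATP (final); medium: Tris/MgCl2 kinase buffer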
GSK3 alpha inh = blockers of GSK3A enzyme activity – biochemical, luminescence, cell-free homogeneous, HTS, primary screen | Glycogen synthase kinase-3 alpha (Homo sapiens), P49840 | hit rate 0.1% among 320,000 | GSK-3 alpha kinase, ADP-Glo luminescence, 60 min | inhibition, % at 10 µM;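 active = more than half of replicates show inhibition above 20%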;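 note: GST-tagged GSK-3 alpha with peptide substrate and 25 µM ATP; 0% = DMSO neutral wells and 100% = GW8510 positive control wells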
Target sequence (P49840 whole entry, looked up): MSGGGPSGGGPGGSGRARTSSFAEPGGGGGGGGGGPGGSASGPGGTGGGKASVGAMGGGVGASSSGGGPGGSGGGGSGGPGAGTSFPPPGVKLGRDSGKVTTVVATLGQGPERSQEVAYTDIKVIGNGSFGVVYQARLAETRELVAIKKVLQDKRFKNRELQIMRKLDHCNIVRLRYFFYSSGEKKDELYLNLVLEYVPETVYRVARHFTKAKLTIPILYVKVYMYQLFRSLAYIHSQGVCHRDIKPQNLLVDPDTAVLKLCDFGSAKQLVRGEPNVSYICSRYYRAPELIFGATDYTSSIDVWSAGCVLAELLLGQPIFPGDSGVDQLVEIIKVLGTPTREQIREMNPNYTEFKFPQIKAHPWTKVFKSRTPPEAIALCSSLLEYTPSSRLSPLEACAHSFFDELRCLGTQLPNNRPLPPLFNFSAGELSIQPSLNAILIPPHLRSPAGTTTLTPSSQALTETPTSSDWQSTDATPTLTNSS
MEKK2 WT-MEK5 = modulators of MEK5 binding to wildtype MEKK2, primary screen, biochemical, multiplex bead flow cytometry, Alexa488-MEK5; AID 1531, 2009; Alexa488-MEK5 binding to MEKK2 WT; actives lie on both sides; binding response (% of control), % at 10 µM; hit rate 1.1% among 290,000; in the data active = binding response below about 67% or above about 130%
MEKK2wt confirm = modulators of MEK5 binding to wildtype MEKK2, confirmation, biochemical, single concentration, multiplex bead flow cytometry. hit rate 2.4% among 5,900. AID 1892, 2009. shares compounds with MEKK3 PB1 HTS. Alexa488-MEK5 binding to MEKK2 WT; actives lie on both sides. binding response (% of control), % at 10 µM; in the data active = binding response below about 16% or above about 210%; inactive = in between
MEKK2mut-MEK5 = mutant MEKK2 PB1-MEK5 binding signal retest – biochemical, single concentration, multiplex bead flow cytometry, confirmation | shares compounds with MEKK3 PB1 HTS | percent response, % at 10 µM | Alexa488-MEK5 binding to MEKK2 mutant | AID 1893, 2009 | hit rate 2% among 5,900; in the data active = percent response mostly above about 71%, no sharp cut-off; inactive = mostly below about 38%;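 note: higher means compound restores mutant binding toward wildtype level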
MEKK3-MEK5 inh = MEKK3 wild-type PB1 binding to MEK5, inhibitors, confirmation, biochemical, bead multiplex flow cytometry, single concentration, wildtype | binding response (% of control), % at 10 µM | AID 1894, 2009 | hit rate 1.8% among 5,900 | Alexa488-MEK5 binding to MEKK3; hits give low values | shares compounds with MEKK3 PB1 HTS;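 active = binding response below 72% of control, or above a set upper limit, though filed actives all read lower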;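 note: 100% = DMSO only wells and 0% = binding blocked by excess unlabeled MEK5; lower values mean stronger disruption of MEK5 binding to MEKK3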
Active calls of the source: *; [ ] = dose if it differs, or a comment. Shown are actives, neighbours in structure and some others; about 2.1% of the full set was active somewhere.

How did O=c1oc2ccc3ccccc3c2c2c1SC(C(F)(F)F)C2 (stereo not given) do in these assays?
MEKK3 PB1 HTS: 124*; MEKK2 mut-MEK5: 8; STK33 inh: -1; GSK3B inh: -3; GSK3 alpha inh: -2; MEKK2 WT-MEK5: 115; MEKK2wt confirm: 94; MEKK2mut-MEK5: -7; MEKK3-MEK5 inh: 99

What do the screens show for `CCCNC(=O)CSc1nc2ccccc2c(=O)n1CCC`?
MEKK3 PB1 HTS: 128*; MEKK2 mut-MEK5: -1; STK33 inh: 0; GSK3B inh: -2; GSK3 alpha inh: -1; MEKK2 WT-MEK5: 112; MEKK2wt confirm: 101; MEKK2mut-MEK5: 3; MEKK3-MEK5 inh: 104

How did Oc1ccccc1CN1CCCN(Cc2ccccc2O)C1 do in these assays?
MEKK3 PB1 HTS: 124*; MEKK2 mut-MEK5: 7; STK33 inh: 1; GSK3B inh: 1; MEKK2 WT-MEK5: 111; MEKK2wt confirm: 107; MEKK2mut-MEK5: 3; MEKK3-MEK5 inh: 101

What do the screens show for `CN(C)C(=O)Nc1ccccc1CC[N+](=O)[O-]`?
MEKK3 PB1 HTS: 113; MEKK2 mut-MEK5: 0; STK33 inh: -1; GSK3B inh: -1; GSK3 alpha inh: -2; MEKK2 WT-MEK5: 113

What do the screens show for `COc1ccc(CCNC(=O)CSc2cc(=O)[nH]c(N)n2)cc1OC`?
MEKK3 PB1 HTS: 105; MEKK2 mut-MEK5: 4; STK33 inh: -2; GSK3B inh: -2; GSK3 alpha inh: 0; MEKK2 WT-MEK5: 105

What do the screens show for `COc1ccc(CN(C)CC(=O)Nc2cc(OC)c([N+](=O)[O-])cc2C)c(OC)c1`?
MEKK3 PB1 HTS: 133*; MEKK2 mut-MEK5: 0; STK33 inh: 0; GSK3B inh: 0; GSK3 alpha inh: 0; MEKK2 WT-MEK5: 106; MEKK2wt confirm: 111; MEKK2mut-MEK5: 5; MEKK3-MEK5 inh: 100

What do the screens show for `Cc1ccc(C2NC(=O)CCC2[N+](=O)[O-])cc1` (stereo not given)?
STK33 inh: -2; GSK3B inh: 0; GSK3 alpha inh: -1

What do the screens show for `O=C(O)/C=C/c1coc2ccc(F)cc2c1=O`?
MEKK3 PB1 HTS: 72*[inhibitor]; MEKK2 mut-MEK5: 0; STK33 inh: 2; GSK3B inh: 3; GSK3 alpha inh: -3; MEKK2 WT-MEK5: 99; MEKK2wt confirm: 106; MEKK2mut-MEK5: 12; MEKK3-MEK5 inh: 106

Results for CC1(C)C(=O)OC(c2c3ccccc3cc3ccccc23)C(C)(C)C1=O (stereo not given) ?
MEKK3 PB1 HTS: 90; MEKK2 mut-MEK5: -12; STK33 inh: -2; GSK3B inh: 3; GSK3 alpha inh: -7; MEKK2 WT-MEK5: 91

What do the screens show for `Cc1cc(Nc2ccc(Cl)cc2)nc(-c2ccccc2O)n1`?
MEKK3 PB1 HTS: 110; MEKK2 mut-MEK5: 28*; STK33 inh: -1; GSK3B inh: -1; GSK3 alpha inh: -2; MEKK2 WT-MEK5: 140*; MEKK2wt confirm: 127; MEKK2mut-MEK5: 9; MEKK3-MEK5 inh: 105

What do the screens show for `O=C(CN1CCCC1)NCC12CC3CC(CC(C3)C1)C2`?
MEKK3 PB1 HTS: 82*[inhibitor]; MEKK2 mut-MEK5: -5; STK33 inh: 0; GSK3B inh: 0; GSK3 alpha inh: 1; MEKK2 WT-MEK5: 91; MEKK2wt confirm: 101; MEKK2mut-MEK5: 3; MEKK3-MEK5 inh: 103

How did CCOC(=O)CC1=NN(c2ccccc2)C(=O)/C1=C\c1ccc(OC)cc1OC do in these assays?
MEKK3 PB1 HTS: 103; MEKK2 mut-MEK5: -1; STK33 inh: 1; GSK3B inh: -2; GSK3 alpha inh: 0; MEKK2 WT-MEK5: 106

Results for CCOC(=O)c1ccc(N/C=C\C(=O)c2cccc(OC)c2)cc1 ?
MEKK3 PB1 HTS: 201*; MEKK2 mut-MEK5: 1; STK33 inh: 0; GSK3B inh: 0; GSK3 alpha inh: 0; MEKK2 WT-MEK5: 114; MEKK2wt confirm: 107; MEKK2mut-MEK5: 6; MEKK3-MEK5 inh: 103

Results for CCN(CC)CCC(c1ccc(OC)cc1)c1c(O)cc(OC)cc1OC (stereo not given) ?
MEKK3 PB1 HTS: 90; MEKK2 mut-MEK5: 1; STK33 inh: -1; GSK3B inh: 0; GSK3 alpha inh: 1; MEKK2 WT-MEK5: 95

How did Cc1ccc(C)c(-c2ccc(=O)n(Cc3ccc(F)cc3Cl)n2)c1 do in these assays?
MEKK3 PB1 HTS: 128*; MEKK2 mut-MEK5: 34*; STK33 inh: -1; GSK3B inh: 0; GSK3 alpha inh: 0; MEKK2 WT-MEK5: 132; MEKK2wt confirm: 100; MEKK2mut-MEK5: 0; MEKK3-MEK5 inh: 104

What do the screens show for `Cc1cnc(C(=O)Nc2nccs2)cn1`?
MEKK3 PB1 HTS: 2.0*[inhibitor]; MEKK2 mut-MEK5: -19; STK33 inh: -1; GSK3B inh: 0; MEKK2 WT-MEK5: 2.0*[inhibitor]; MEKK2wt confirm: 108; MEKK2mut-MEK5: 6; MEKK3-MEK5 inh: 111

How did O=C(CNC(=O)c1ccc(N2C(=O)c3ccccc3C2=O)cc1)OCC(=O)c1cccc2ccccc12 do in these assays?
MEKK3 PB1 HTS: 2.0*[inhibitor]; MEKK2 mut-MEK5: -8; STK33 inh: 0; GSK3B inh: 2; GSK3 alpha inh: -2; MEKK2 WT-MEK5: 4.0*[inhibitor]; MEKK2wt confirm: 100; MEKK2mut-MEK5: -2; MEKK3-MEK5 inh: 101

Results for O=C(NCCN1CCOCC1)C1CC(=O)N(c2ccc(Cl)cc2)C1 (stereo not given) ?
MEKK3 PB1 HTS: 98; MEKK2 mut-MEK5: 0; STK33 inh: -2; GSK3 alpha inh: -3; MEKK2 WT-MEK5: 99
